Screening results from PubChem BioAssay.
An excerpt weighted towards active compounds, which were near 2.9% of everything screened.
HTRA1 inh: inhibitors of human serine peptidase HTRA1; 340,000 compounds, 0.5% hits; inhibition, % at 5.96 µM; Q92743; recombinant HTRA1, FP-rhodamine activity-based probe, fluorescence polarization; in the data active means inhibition above about 36%;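 further: 0% = enzyme with DMSO and 100% = wells lacking enzyme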
SIAE primary: inhibitors of human sialic acid acetylesterase SIAE; AID 1053197; inhibition, % at 9.66 µM; SIAE FP-Rh probe binding, fluorescence polarization; 370,000 compounds, 0.69% hits; Q9HAT2;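 active means inhibition above a cutoff: mean of compounds within the control limits plus 3 SD of those, cut at about 17% in these data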;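 further: 0% = plate median of compound wells and 100% = probe without SIAE protein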
ATG4B inhibitor: blocks human ATG4B protease cleavage of LC3 substrate; Q9Y4P1; ATG4B cleavage of LC3-PLA2, NBD-HPC fluorescence, 1 h; inhibition, % at 8.33 µM; 340,000 compounds, 0.51% hits; AID 504462; in the data active means inhibition above about 40%
Target sequence (Q9Y4P1 whole entry, looked up): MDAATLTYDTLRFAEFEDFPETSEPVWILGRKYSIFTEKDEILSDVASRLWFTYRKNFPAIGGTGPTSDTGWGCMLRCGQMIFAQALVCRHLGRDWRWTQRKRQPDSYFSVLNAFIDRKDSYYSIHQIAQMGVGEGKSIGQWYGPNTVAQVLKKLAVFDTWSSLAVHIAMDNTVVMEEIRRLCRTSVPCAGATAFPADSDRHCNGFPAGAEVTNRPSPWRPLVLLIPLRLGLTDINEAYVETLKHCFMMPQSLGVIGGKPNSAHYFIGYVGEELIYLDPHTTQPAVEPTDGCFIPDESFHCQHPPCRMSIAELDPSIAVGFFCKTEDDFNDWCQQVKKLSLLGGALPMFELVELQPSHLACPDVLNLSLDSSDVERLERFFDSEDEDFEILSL
mABHD4 FP: inhibits mouse alpha/beta hydrolase domain 4; Q8VD66; purified mABHD4, FP-Rh probe fluorescence polarization; inhibition, % at 8.92 µM; 370,000 compounds, 0.54% hits; AID 720543;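 active means inhibition exceeding the mean over every tested compound plus 3 SD, cut at about 30% in these data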;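 further: 0% = plate median of compound wells and 100% = S159A mutant with DMSO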
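Material: mouse ABHD4 enzyme, wild type; Benchmarks: S159A mutant high control, sample median low control; Buffer or medium: HEPES pH 7.0, NaCl, Pluronic buffer; Signal: fluorescence polarization; Read-out: percent inhibition of probe binding, normalized to plate controls; Timing: pre-incubation 45 min, probe exposure 60 min, at 25 °C; Dosing: 8.92 µM, single dose.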
PRMT1 inh: blocks human protein arginine methyltransferase 1 | recombinant PRMT1, activity-based probe fluorescence polarization | 370,000 compounds, 1.3% hits | inhibition, % at 2.79 µM;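 active means inhibition above about 21% made by adding two undisclosed values, limit read from the data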
TCR CD3 inh: blocks the human TCR-CD3 interaction. TAMRA-labeled TCR probe fluorescence, biochemical. inhibition, % at 9.4 µM. 360,000 compounds, 0.37% hits; in the data active means inhibition above about 19%;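 further: recombinant mutant TCR 2C K166C tagged with TAMRA read by polarization; 0% = receptor in buffer alone and 100% = receptor with positive control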
PRMT1 inh conf: confirmation of human PRMT1 inhibitors | shares compounds with PRMT1 inh | recombinant His-PRMT1, activity-based probe fluorescence polarization | inhibition, % at 2.79 µM | 3,300 compounds, 42% hits;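 active means mean inhibition across replicates above the hit cutoff derived for the earlier primary screen, cut at about 22% in these data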
* hit, by the source's call; . = no result given.

SMILES	HTRA1 inh	SIAE primary	ATG4B inhibitor	mABHD4 FP	PRMT1 inh	TCR CD3 inh	PRMT1 inh conf
COc1ccc(S[C@]2(C(=O)N3CCOCC3)CC(=O)N(c3ccc(OC)cc3)[C@@H]2c2ccc(OC)cc2)cc1	.	2	.	-7	-1	.	.
O=C(CN1C(=O)CCSc2ccccc21)Nc1ccc(Cl)c(Cl)c1	.	-6	.	-10	1	.	.
NC(=O)c1ccc(NC(=O)COC(=O)c2ccccc2SCC(=O)N2CCCC2)cc1	2	-2	.	4	9	8	.
COC(=O)C1CN(Cc2cn(Cc3ccc(C)cc3)nn2)CCS(=O)(=O)N1Cc1ccc(OC)cc1 (configuration not stated)	.	3	.	2	1	.	.
CCn1cc(C(=O)OC)c(=O)c2cc(S(=O)(=O)N(C)C3CCCCC3)ccc21	3	-3	0	1	1	-1	.
CCOC(=O)CNC(=O)CSc1ncnc2c1nnn2-c1ccc(F)cc1	6	-2	6	-13	6	-10	.
CN(CCc1ccccn1)C1CC(=O)N(c2ccc(Cl)cc2)C1=O (configuration not stated)	3	-5	4	1	80*	-2	16
COc1ccc(/C=C2\SC(=S)N(N3C(=O)CCC3=O)C2=O)cc1O	2	1	-12	5	49*	-2	1
Cn1c(=O)c2c(-c3ccccc3)n(-c3cccc(O)c3)cc2n(C)c1=O	.	6	.	20	16	-4	.
O=S(=O)(c1ccc(Cl)s1)N1CCC(c2cn3ccccc3n2)CC1	.	3	.	0	0	.	.
CCCc1cc(CN2CCOCC2)c(O)c(CN2CCOCC2)c1O	7	1	7	16	64*	-2	64*
S=C1NC2=C(CCC/C2=C\c2ccc(Cl)cc2)C(c2ccc(Cl)cc2)N1 (configuration not stated)	-18	0	-6	6	27*	-3	15
CSc1nnc(N2C(=O)C(O)=C(C(=O)c3ccco3)C2c2cccc(Cl)c2)s1 (configuration not stated)	-18	-12	-1	-20	30*	-3	18
CCCCc1c(O)nc(SCC(=O)c2ccccc2)n(-c2ccccc2OC)c1=O	7	5	2	4	40*	-6	14
O=C(O)CN1C(=O)C2C3CC(C2C1=O)C1C(c2ccc(Cl)cc2)c2sc(=O)[nH]c2SC31 (configuration not stated)	5	9	-5	2	64*	-13	15
O=c1c2ccccc2sn1-c1ccccc1F	1	9	.	4	89*	1	96*
C=CCN1C(=O)[C@H](CC(=O)NCCCC)[C@@]2(C(=O)OCC)CCCC=C12	.	1	.	1	0	.	.
CCN(CC)S(=O)(=O)c1cccc2cccnc12	6	0	-2	-1	0	9	.
O=C(Nc1ccc2c(c1)OCO2)Nc1ccc2c(c1)OCO2	5	8	6	7	5	0	.
CCOC(=O)c1ccc(N2N=C(C)/C(=C/C=C/c3ccco3)C2=O)cc1	7	10	-4	5	1	3	.
O=[N+]([O-])c1ccccc1Nc1c2ccccc2nc2ccccc12	7	-1	-2	1	-1	0	.
O=C(NC1CCCCC1)C(C1CC1)n1c(=O)c(-c2ccco2)nc2ccccc21 (configuration not stated)	.	0	.	3	9	4	.
Cc1nc2ccc(S(=O)(=O)NCC(=O)NCc3ccc4c(c3)OCO4)cc2s1	0	-9	-6	-8	49*	7	1
Cc1cc(C)c(NC(=S)NCC2CCN(C(C)c3ccccc3)C2)c(C)c1 (configuration not stated)	-2	7	25	-5	42*	6	72*
O=C(CSc1nnc(-c2cccs2)n1Cc1ccco1)Nc1ccc(OCc2ccccc2)cc1	.	-15	.	-22	8	.	.
SMILES	HTRA1 inh	SIAE primary	ATG4B inhibitor	mABHD4 FP	PRMT1 inh	TCR CD3 inh	PRMT1 inh conf
Brc1ccc(C2NCCS2)cc1 (configuration not stated)	-5	1	-5	2	32*	2	7
COc1ccccc1C=NNC(=O)CSc1nc2ccccc2n1Cc1ccc(Cl)cc1	.	-12	.	-12	-2	.	.
CC(C)Cn1c(-c2ccc(Br)cc2)c[nH]c1=S	1	1	0	-9	41*	0	21
Cc1cc(C)nc(Sc2nc(Cl)nc(N(c3ccccc3)c3ccccc3)n2)n1	1	2	3	-16	59*	-6	10
Fc1ccc(NC(=S)NN=Cc2ccccc2Cl)cc1	-20	5	0	-2	2	-4	.
CCc1ccc(C2CC(=O)N3CN(c4ccccc4)CSC3=C2C#N)cc1 (configuration not stated)	-19	1	-1	3	19	-3	.
Oc1ccccc1C1OCC2(CO1)COC(c1ccccc1O)OC2 (configuration not stated)	5	-2	4	-5	1	8	.
Cc1cc(C)cc(N2C(=O)CC(Sc3ccccc3C(=O)O)C2=O)c1 (configuration not stated)	6	-2	-6	6	49*	-1	18
CCOC(=O)CNC(c1ccccc1)c1cc(Br)ccc1NC(=O)CCN1CCOCC1 (configuration not stated)	-31	3	-3	11	37*	5	0
CCN1CCCCC(NC(=O)c2ccccc2OC)C1=O (configuration not stated)	.	-2	.	-2	0	.	.
CC(C)CC1CC(C)(c2csc(NNC(=O)c3ccccc3)n2)OC1=O (configuration not stated)	-12	11	2	12	42*	4	-3
CCOc1ccc(-n2c(SCc3nc4ccccc4[nH]3)nnc2-c2cccc(Cl)c2)cc1	.	-2	.	-3	-3	.	.
O=C(CCc1ccccc1)NN1C(=O)C2C3C=CC(O3)C2C1=O (configuration not stated)	9	1	1	0	57*	-8	2
Nc1ccccc1SSc1ccccc1N	12	11	-17	4	83*	-1	84*
Cc1csc(NC(=O)c2cccc([N+](=O)[O-])c2C(=O)O)n1	3	6	-5	-3	-4	-3	.
O=C(NC(Cc1ccccc1)C(=O)O)/C(=C\c1ccco1)NC(=O)c1ccc(Br)cc1 (configuration not stated)	0	-6	11	3	35*	11	5
CCC(=O)OCCNc1cc(Sc2nccn2C)c2nonc2c1[N+](=O)[O-]	0	-1	-3	2	43*	4	65*
